Data from the M2OR odorant receptor database.

Experiments:
Conditions in all cases: stereoisomer not certain
OR4C16 (Homo sapiens) = OR4C16 (Homo sapiens) (UniProt Q8NGL9)
Outline: (§1)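 Values were gathered from published papers (main text and supplementary material), with extra details requested from the original authors when needed, and checked for typos and inconsistencies. Each receptor–molecule pair is called responsive (active) if the original authors judged the measured signal statistically different from baseline, and non-responsive (inactive) otherwise. Assay methods varied by source, often transient mammalian cell-line luciferase assays. Recorded details include cell line, G-protein, co-transfected protein and tags.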

OR4C3 (Homo sapiens) = OR4C3 (Homo sapiens) (UniProt Q8NH37)
Outline: as §1

OR4C45 (Homo sapiens) [1] = molecular target: OR4C45 (Homo sapiens) (UniProt A6NMZ5)
Outline: as §1
Target sequence in this assay (A6NMZ5 as listed by the source): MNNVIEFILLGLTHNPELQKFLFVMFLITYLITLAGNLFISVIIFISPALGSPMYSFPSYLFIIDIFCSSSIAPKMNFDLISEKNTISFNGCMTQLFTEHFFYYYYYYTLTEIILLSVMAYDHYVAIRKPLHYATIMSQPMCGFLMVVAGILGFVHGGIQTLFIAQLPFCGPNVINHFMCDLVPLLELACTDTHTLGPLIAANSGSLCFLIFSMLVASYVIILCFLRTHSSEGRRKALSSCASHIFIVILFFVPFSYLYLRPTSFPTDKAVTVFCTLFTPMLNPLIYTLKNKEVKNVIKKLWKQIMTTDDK

OR4C46 (Homo sapiens) = OR4C46 (Homo sapiens) (UniProt A6NHA9)
Outline: as §1

OR4C5 (Homo sapiens) = OR4C5 (Homo sapiens) (UniProt Q8NGB2)
Outline: as §1

OR4C6 (Homo sapiens) = OR4C6 (Homo sapiens) (UniProt Q8NH72)
Outline: as §1

OR4C3 = tested on: OR4C3
Outline: as §1

OR4C45 (Homo sapiens) [2] = molecular target: OR4C45 (Homo sapiens) (UniProt A6NMZ5); remark: listed apart in the source
Outline: as §1
Target sequence in this assay (A6NMZ5 whole entry): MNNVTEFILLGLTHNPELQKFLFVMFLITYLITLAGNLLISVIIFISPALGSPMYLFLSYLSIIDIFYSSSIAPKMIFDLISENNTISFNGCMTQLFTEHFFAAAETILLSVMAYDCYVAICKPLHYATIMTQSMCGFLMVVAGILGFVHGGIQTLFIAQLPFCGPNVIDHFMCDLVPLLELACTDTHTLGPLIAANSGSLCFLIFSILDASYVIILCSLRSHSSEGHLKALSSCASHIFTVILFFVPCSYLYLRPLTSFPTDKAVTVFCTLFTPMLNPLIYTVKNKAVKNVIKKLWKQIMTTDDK

OR4CB P8T = tested on: OR4CB P8T
Outline: as §1

OR4CC = tested on: OR4CC
Outline: as §1

Measured: odorant receptor agonist call

Sequence of OR4C46 (Homo sapiens) (A6NHA9 whole entry): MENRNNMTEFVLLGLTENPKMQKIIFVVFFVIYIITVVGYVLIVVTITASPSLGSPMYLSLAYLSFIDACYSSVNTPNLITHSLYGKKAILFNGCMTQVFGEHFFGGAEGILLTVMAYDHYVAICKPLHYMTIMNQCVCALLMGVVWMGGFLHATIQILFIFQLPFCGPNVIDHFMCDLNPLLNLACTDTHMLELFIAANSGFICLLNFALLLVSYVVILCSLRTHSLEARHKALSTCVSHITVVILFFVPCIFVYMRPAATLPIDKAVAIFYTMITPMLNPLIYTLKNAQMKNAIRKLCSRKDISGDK
Sequence of OR4C6 (Homo sapiens) (Q8NH72 whole entry): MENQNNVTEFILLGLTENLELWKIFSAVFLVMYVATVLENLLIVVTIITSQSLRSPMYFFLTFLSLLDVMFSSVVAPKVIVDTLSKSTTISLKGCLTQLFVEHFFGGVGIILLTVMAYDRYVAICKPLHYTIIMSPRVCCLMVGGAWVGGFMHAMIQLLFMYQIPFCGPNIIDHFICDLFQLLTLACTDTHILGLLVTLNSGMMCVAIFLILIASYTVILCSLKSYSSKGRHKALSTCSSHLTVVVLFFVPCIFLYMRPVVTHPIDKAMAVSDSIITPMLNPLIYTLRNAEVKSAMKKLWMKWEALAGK
Sequence of OR4C16 (Homo sapiens) (Q8NGL9 whole entry): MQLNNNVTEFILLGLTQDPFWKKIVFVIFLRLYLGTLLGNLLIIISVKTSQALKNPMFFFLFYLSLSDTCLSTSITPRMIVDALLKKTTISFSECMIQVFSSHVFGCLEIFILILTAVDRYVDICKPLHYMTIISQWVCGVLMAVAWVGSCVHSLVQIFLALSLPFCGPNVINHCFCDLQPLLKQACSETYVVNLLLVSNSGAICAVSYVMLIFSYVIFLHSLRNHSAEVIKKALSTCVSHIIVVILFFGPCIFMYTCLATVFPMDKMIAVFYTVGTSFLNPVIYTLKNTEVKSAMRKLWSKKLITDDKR
Sequence of OR4C5 (Homo sapiens) (Q8NGB2 whole entry): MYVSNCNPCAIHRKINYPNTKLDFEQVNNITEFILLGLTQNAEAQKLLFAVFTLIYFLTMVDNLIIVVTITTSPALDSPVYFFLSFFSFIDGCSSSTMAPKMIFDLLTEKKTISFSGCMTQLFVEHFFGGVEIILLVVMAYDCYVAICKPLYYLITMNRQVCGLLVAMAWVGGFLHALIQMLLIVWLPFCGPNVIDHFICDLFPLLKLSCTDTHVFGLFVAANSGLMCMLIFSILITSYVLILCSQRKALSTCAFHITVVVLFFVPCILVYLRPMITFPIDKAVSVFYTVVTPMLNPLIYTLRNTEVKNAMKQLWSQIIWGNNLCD
Sequence of OR4CC (as listed by the source): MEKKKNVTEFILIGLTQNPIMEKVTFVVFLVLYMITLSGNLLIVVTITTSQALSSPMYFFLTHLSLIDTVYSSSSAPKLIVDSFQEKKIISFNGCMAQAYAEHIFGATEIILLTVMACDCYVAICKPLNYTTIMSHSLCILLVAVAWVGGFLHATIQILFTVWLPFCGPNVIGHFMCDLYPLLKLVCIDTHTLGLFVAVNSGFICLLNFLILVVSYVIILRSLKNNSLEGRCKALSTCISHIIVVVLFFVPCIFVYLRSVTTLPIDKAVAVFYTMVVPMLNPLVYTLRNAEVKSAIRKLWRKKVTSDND
Sequence of OR4C3 (Homo sapiens) (Q8NH37 whole entry): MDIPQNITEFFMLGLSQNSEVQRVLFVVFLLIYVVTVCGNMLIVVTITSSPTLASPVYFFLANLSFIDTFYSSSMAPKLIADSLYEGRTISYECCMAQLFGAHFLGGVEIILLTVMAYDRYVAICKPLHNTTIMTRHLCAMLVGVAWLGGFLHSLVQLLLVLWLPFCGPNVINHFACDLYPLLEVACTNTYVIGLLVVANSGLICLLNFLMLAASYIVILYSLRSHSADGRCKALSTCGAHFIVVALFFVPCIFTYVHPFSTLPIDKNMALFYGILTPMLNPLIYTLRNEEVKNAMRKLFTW
Sequence of OR4C3 (as listed by the source): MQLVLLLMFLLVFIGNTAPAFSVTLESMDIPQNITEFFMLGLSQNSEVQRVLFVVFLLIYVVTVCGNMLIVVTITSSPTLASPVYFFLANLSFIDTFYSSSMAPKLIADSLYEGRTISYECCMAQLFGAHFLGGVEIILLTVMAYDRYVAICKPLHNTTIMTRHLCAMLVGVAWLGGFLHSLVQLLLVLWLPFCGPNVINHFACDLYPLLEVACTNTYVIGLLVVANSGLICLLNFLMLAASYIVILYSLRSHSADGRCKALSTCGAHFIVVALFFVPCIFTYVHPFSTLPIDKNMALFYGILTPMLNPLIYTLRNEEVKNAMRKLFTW
Sequence of OR4CB P8T (as listed by the source): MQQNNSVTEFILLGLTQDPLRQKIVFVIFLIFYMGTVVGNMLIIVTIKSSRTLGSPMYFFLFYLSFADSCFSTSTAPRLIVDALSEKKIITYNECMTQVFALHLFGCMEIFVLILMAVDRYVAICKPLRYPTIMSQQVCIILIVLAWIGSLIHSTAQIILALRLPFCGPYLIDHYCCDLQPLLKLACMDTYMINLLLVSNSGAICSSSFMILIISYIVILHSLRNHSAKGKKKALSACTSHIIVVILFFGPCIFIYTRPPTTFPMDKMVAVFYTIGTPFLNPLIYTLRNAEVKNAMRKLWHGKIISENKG

Cc1c([N+](=O)[O-])c(C)c([N+](=O)[O-])c(C(C)(C)C)c1[N+](=O)[O-]
inactive: OR4C16 (Homo sapiens) | OR4C3 (Homo sapiens) | OR4C45 (Homo sapiens) [1] | OR4C46 (Homo sapiens) | OR4C5 (Homo sapiens) | OR4C6 (Homo sapiens)

C=CCOC(=O)Cc1ccccc1
not listed: OR4C3 (Homo sapiens) | OR4C45 (Homo sapiens) [1]
inactive: all other assays above
